The nature of assay [1]: Half-lethal concentration against COLO,HCC2998,HCT116,SK-MEL-2 cell lines. The class given is functional, Homo sapiens. An outline of the steps:
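NCI in vitro human tumor cell line screen. After a 24 h drug-free incubation, compounds were added at five 10-fold dilutions, with a maximum of 10^-4 M (test range 10^-4 to 10^-8 M). Cells were exposed for 2 days. Growth was read from the change in protein-stain optical density, and the half-lethal concentration (LC50) was derived for each cell line.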

Assay [2] concerns Panel (Carcinoma cell lines). Briefly: sc score: subcutaneous implants. measured as in vivo hollow fiber assay in minimum of 12 human cancer cell lines. It is filed as functional.
In assay [3] the test system is Panel (Carcinoma cell lines). Nature of the assay: ip score (intraperitoneal implants) measured as in vivo hollow fiber assay in minimum of 12 human cancer cell lines. It is filed as functional.
The subject of the next assay is Cancer cell lines. Nature of the assay: Cell kill activity against cancer cell lines; No. The class given is functional, cell-based. The note with it: Homo sapiens.

For `CC(=O)N[C@@H]1[C@H](OCc2ccccc2)O[C@@H](COC(=O)CCCCCNc2ccc([N+](=O)[O-])c3nc4ccc(O)cc4c(O)c23)[C@@H](O)[C@@H]1OC(C)C(=O)N[C@@H](C)C(=O)N[C@H](CCC(N)=O)C(=O)OCc1ccccc1` (stereo partly specified), in assay [1], the “MID log LC50” value is recorded as -4.23 M.

As to `CC(=O)N[C@@H]1[C@H](OCc2ccccc2)O[C@@H](CO)[C@@H](O)[C@@H]1OCC(=O)N[C@@H](C)C(=O)N[C@H](CCC(=O)NCCCCCNc1c2ccccc2nc2cccc([N+](=O)[O-])c12)C(N)=O`, in assay [1], the “MID log LC50” value is on record as -5.82 M. Besides, the Subcut score in assay [2] is on record as 8. For the same compound, the Ip score in assay [3] came to 16.

`CC(=O)N[C@@H]1[C@H](OCc2ccccc2)O[C@@H](CO)[C@@H](O)[C@@H]1OC(C)C(=O)N[C@@H](C)C(=O)N[C@H](CCC(=O)NCCCCNc1c2ccccc2nc2cccc([N+](=O)[O-])c12)C(N)=O` (stereo partly specified): the “MID log LC50” value in assay [1] is listed as -5.49 M. Besides, the Subcut score in assay [2] was 12. In assay [3], this compound had an Ip score of 4.

For `CC(=O)N[C@@H]1[C@H](OCc2ccccc2)O[C@@H](CO)[C@@H](O)[C@@H]1OC(C)C(=O)N[C@H](C(=O)N[C@H](CCC(=O)NCCCCNc1c2ccccc2nc2cccc([N+](=O)[O-])c12)C(N)=O)C(C)C` (stereo partly specified), in assay [1], the “MID log LC50” value is -4.17 M. The compound further displayed a Subcut score in assay [2] of 2. In assay [3], this compound yielded an Ip score of 32.

For `CC(=O)N[C@@H]1[C@H](OCc2ccccc2)O[C@@H](CO)[C@@H](O)[C@@H]1OCC(=O)N[C@@H](C)C(=O)N[C@H](CCC(=O)NCCCNc1c2ccccc2nc2cccc([N+](=O)[O-])c12)C(N)=O`, the “MID log LC50” value in assay [1] is on record as -4.97 M. Further, the Subcut score in assay [2] amounted to 2. The Ip score in assay [3] is 2. Further, the cell kill activity entry with Cancer cell lines was “No cell kill activity”.

For the compound `CC(=O)N[C@@H]1[C@H](OCc2ccccc2)O[C@@H](COC(=O)CCNc2c3ccccc3nc3cccc([N+](=O)[O-])c23)[C@@H](O)[C@@H]1OC(C)C(=O)N[C@@H](C)C(=O)N[C@H](CCC(N)=O)C(=O)OCc1ccccc1` (stereo partly specified), the “MID log LC50” value in assay [1] is listed as -4.42 M.

Take `CC(=O)N[C@@H]1[C@H](OCc2ccccc2)O[C@@H](CO)[C@@H](O)[C@@H]1OCC(=O)N[C@@H](C)C(=O)N[C@H](CCC(=O)NCCCCNc1c2ccccc2nc2cccc([N+](=O)[O-])c12)C(N)=O`: the “MID log LC50” value in assay [1] is recorded as -4.26 M. This compound also showed a Subcut score in assay [2] of 2. The same compound had an Ip score in assay [3] of 4.

For the compound `COC(=O)[C@@H](CCC(N)=O)NC(=O)[C@@H](NC(=O)C(C)O[C@H]1[C@H](O)[C@H](COC(=O)CCCCCCCCCCNC(=O)c2ccc([N+](=O)[O-])c3c(O)c4ccccc4nc23)O[C@@H](OCc2ccccc2)[C@H]1NC(C)=O)C(C)C` (stereo partly specified), the “MID log LC50” value in assay [1] is reported as -4.25 M.

For `CC(=O)N[C@@H]1[C@H](OCc2ccccc2)O[C@@H](CO)[C@@H](O)[C@@H]1OCC(=O)N1CCC[C@H]1C(=O)N[C@H](CCC(=O)NCCCCCNc1c2ccccc2nc2cccc([N+](=O)[O-])c12)C(N)=O`, the “MID log LC50” value in assay [1] is -5.51 M. The compound also showed a Subcut score in assay [2] of 0. The Ip score in assay [3] was 14.

Take `CC(=O)N[C@@H]1[C@H](OCc2ccccc2)O[C@@H](CO)[C@@H](O)[C@@H]1OC(C)C(=O)N[C@@H](C)C(=O)N[C@H](CCC(=O)NCCNCCNc1c2ccccc2nc2cccc([N+](=O)[O-])c12)C(N)=O` (stereo partly specified): the “MID log LC50” value in assay [1] is listed as -4.56 M. In assay [2], this compound returned a Subcut score of 4. In addition, the Ip score in assay [3] is reported as 2. In addition, the cell kill activity entry in the assay on Cancer cell lines is “No cell kill activity”.

The record behind these values is ChEMBL document CHEMBL1134656, “Synthesis and antitumor activity of conjugates of muramyldipeptide, normuramyldipeptide, and desmuramylpeptides with acridine/acridone derivatives” (2001).
